According to ChEMBL document CHEMBL1142487, “Design, synthesis, and structure-activity relationship of novel opioid kappa-agonists” (Bioorg Med Chem, 2008):
The source made the active and inactive calls. The rule behind the calls is not given here.

Experiments:
[1] = test system: Mus musculus; assay: Antinociceptive activity in sc dosed mouse assessed as inhibition of acetic acid-induced writhing administered 15 mins before acetic acid challenge; type: functional
Summary of the method: (§1)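 Male mice (5 weeks old) received test compound sc into the rostral back or po, 15 min before ip 0.6% aqueous acetic acid (0.1 mL/10 g). Writhes were counted over 10 min, starting 10 min after the acid. […] The po/sc ED50 ratio was calculated.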

[2] = molecular target: Kappa-type opioid receptor (Mus musculus) (UniProt P33534); assay: Equilibrium constant, ratio of IC50 for kappa opioid receptor in ddy mouse vas deferens in presence of 10 nM nor-BNI to IC50 for kappa opioid receptor in ddy mouse vas deferens
Summary of the method: (§2)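 Electrically stimulated ddY mouse vas deferens was held in Krebs-Henseleit at 37 °C under 95% O2/5% CO2. Tissue was preincubated 20 min with antagonist before the test agonist: naloxone 30 nM (μ), NTI 10 nM (δ), or nor-BNI 10 nM (κ). IC50s were compared with and without antagonist. Ke = [antagonist]/(IC50 ratio − 1).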

[3] = test system: Mus musculus; assay: Inhibition of acetic acid-induced writhing in sc dosed mouse up to 180 mins administered 15 mins before acetic acid challenge; type: functional, organism-based
[4] = test system: Mus musculus; assay: Antinociceptive activity in po dosed mouse assessed as inhibition of acetic acid-induced writhing administered 15 mins before acetic acid challenge; type: functional; summary of the method: as §1
[5] = test system: Mus musculus; assay: Ratio of ED50 for acetic acid-induced writhing in po dosed mouse to ED50 for acetic acid-induced writhing in sc dosed mouse; type: functional; summary of the method: as §1
[6] = molecular target: Delta-type opioid receptor (Mus musculus) (UniProt P32300); assay: Equilibrium constant, ratio of IC50 for delta opioid receptor in ddy mouse vas deferens in presence of 10 nM Naltrindole to IC50 for delta opioid receptor in ddy mouse vas deferens; summary of the method: as §2
[7] = molecular target: Kappa-type opioid receptor (Mus musculus, UniProt P33534); assay: Agonist activity at kappa opioid receptor in ddy mouse vas deferens assessed as inhibition of electric stimulation-induced contraction; type: functional, tissue-based
[8] = molecular target: Mu-type opioid receptor (Mus musculus) (UniProt P42866); assay: Equilibrium constant, ratio of IC50 for mu opioid receptor in ddy mouse vas deferens in presence of 30 nM naloxone to IC50 for mu opioid receptor in ddy mouse vas deferens; summary of the method: as §2
[9] = test system: Mus musculus; assay: Antinociceptive activity in sc dosed delta opioid receptor antagonist […] treated mouse assessed as inhibition of acetic acid-induced writhing administered 15 mins before acetic acid challenge; type: functional, organism-based
[10] = test system: Mus musculus; assay: Antinociceptive activity in sc dosed kappa opioid receptor antagonist nor-BNI treated mouse assessed as inhibition of acetic acid-induced writhing administered 15 mins before acetic acid challenge; type: functional, organism-based
[11] = test system: Mus musculus; assay: Antinociceptive activity in sc dosed mu opioid receptor antagonist naloxone treated mouse assessed as inhibition of acetic acid-induced writhing administered 15 mins before acetic acid challenge; type: functional, organism-based
[12] = test system: Mus musculus; assay: Antinociceptive activity in mouse assessed as inhibition of acetic acid-induced writhing at 10 mg/kg, sc administered 15 mins before acetic acid challenge; type: functional; conditions: route subcutaneous; summary of the method: as §1

Structure (SMILES)	ED50 [1]	Ke [2]	ED50 [4]	Ratio ED50 [5]	Ke [6]	IC50 [7]	Ke [8]	other results
CC(=O)Nc1ccc2c3c1O[C@H]1[C@H](N(C)C(=O)/C=C/c4ccoc4)CC[C@@]4(O)[C@@H](C2)N(CC2CC2)CC[C@]314	> 10 mg/kg							
CN(C(=O)/C=C/c1cccs1)[C@@H]1CC[C@@]2(O)[C@H]3Cc4ccc(O)c5c4[C@@]2(CCN3CC2CC2)[C@H]1O5	0.0027 mg/kg	0.28 nM	0.026 mg/kg	9.6	89.6 nM	0.1 nM		Activity [3]: Active
O=C(/C=C/c1ccoc1)S[C@@H]1CC[C@@]2(O)[C@H]3Cc4ccc(O)c5c4[C@@]2(CCN3CC2CC2)[C@H]1O5	> 10 mg/kg							
CN(C(=O)/C=C/c1ccoc1)[C@H]1CC[C@@]2(O)[C@H]3Cc4ccc(O)c5c4[C@@]2(CCN3CC2CC2)[C@H]1O5			0.13 mg/kg					
CN(C(=O)/C=C/c1ccoc1)[C@@H]1CC[C@H]2[C@H]3Cc4ccc(O)c5c4[C@@]2(CCN3CC2CC2)[C@H]1O5	0.02 mg/kg	0.07 nM			1.31 nM	0.035 nM	8.04 nM	
CCCCCCO[C@@H]1CC[C@@]2(O)[C@H]3Cc4ccc(O)c5c4[C@@]2(CCN3CC2CC2)[C@H]1O5	1.78 mg/kg	0.12 nM			1.5 nM	16 nM	4.5 nM	
CN(C(=O)/C=C/c1ccoc1)[C@@H]1CC[C@@]2(O)[C@H]3Cc4ccc(O)c5c4[C@@]2(CCN3CC2CC2)[C@H]1O5.Cl [NALFURAFINE HYDROCHLORIDE]			0.032 mg/kg					Activity [9]: Active; Activity [10]: inactive; Activity [3]: Active; Activity [11]: Active
CN(C(=O)c1ccc2ccccc2c1)[C@@H]1CC[C@@]2(O)[C@H]3Cc4ccc(O)c5c4[C@@]2(CCN3CC2CC2)[C@H]1O5	3.6 mg/kg							
CN1CC[C@]23c4c5ccc(O)c4O[C@H]2[C@H](N(C)C(=O)/C=C/c2ccoc2)CC[C@@]3(O)[C@H]1C5	1.03 mg/kg	6.3 nM			33 nM	55 nM	8.1 nM	
CCCCCC(=O)N[C@@H]1CC[C@@]2(O)[C@H]3Cc4ccc(O)c5c4[C@@]2(CCN3CC2CC2)[C@H]1O5		0.26 nM			2.3 nM	25 nM	4.4 nM	inhibition in vivo at 10 mg/kg [12]: 25%
CN(C(=O)Cc1ccc(Cl)c(Cl)c1)[C@H]1CC[C@@]2(O)[C@H]3Cc4ccc(O)c5c4[C@@]2(CCN3CC2CC2)[C@H]1O5		0.55 nM	0.83 mg/kg	48	17.1 nM	0.4 nM	53 nM	
CN(C(=O)/C=C/c1ccoc1)[C@@H]1CC[C@@]2(O)[C@H]3Cc4ccc(O)c5c4[C@@]2(CCN3CCc2ccccc2)[C@H]1O5	1.03 mg/kg							
CN(C(=O)Cc1ccc(Cl)c(Cl)c1)[C@@H]1CC[C@@]2(O)[C@H]3Cc4ccc(O)c5c4[C@@]2(CCN3CC2CC2)[C@H]1O5		1.37 nM	18 mg/kg	39.1	1110 nM	17 nM	17000 nM	
CN(C(=O)CCc1ccccc1)[C@@H]1CC[C@@]2(O)[C@H]3Cc4ccc(O)c5c4[C@@]2(CCN3CC2CC2)[C@H]1O5		0.008 nM	0.29 mg/kg	7.3	188 nM	0.019 nM		
CCCCCCN[C@@H]1CC[C@@]2(O)[C@H]3Cc4ccc(O)c5c4[C@@]2(CCN3CC2CC2)[C@H]1O5		0.3 nM				2 nM	14 nM	
CN(C(=O)/C=C/c1ccco1)[C@@H]1CC[C@@]2(O)[C@H]3Cc4ccc(O)c5c4[C@@]2(CCN3CC2CC2)[C@H]1O5		0.2 nM	0.015 mg/kg	9.4		0.55 nM		Activity [3]: Active
